# Calls of active or inactive are those of the source. The rule behind the calls is not given here.
# Key:
# [1] = target: T1, Cystic fibrosis transmembrane conductance regulator (Homo sapiens, UniProt P13569); assay: Activation of human wild-type CFTR stably expressed in CHO-K1 cells assessed as increase in chloride current at holding potential 0 mV at 30 uM by whole-cell patch-clamp assay; conditions: filed as activator
# Target sequence in this assay (P13569 whole entry, looked up): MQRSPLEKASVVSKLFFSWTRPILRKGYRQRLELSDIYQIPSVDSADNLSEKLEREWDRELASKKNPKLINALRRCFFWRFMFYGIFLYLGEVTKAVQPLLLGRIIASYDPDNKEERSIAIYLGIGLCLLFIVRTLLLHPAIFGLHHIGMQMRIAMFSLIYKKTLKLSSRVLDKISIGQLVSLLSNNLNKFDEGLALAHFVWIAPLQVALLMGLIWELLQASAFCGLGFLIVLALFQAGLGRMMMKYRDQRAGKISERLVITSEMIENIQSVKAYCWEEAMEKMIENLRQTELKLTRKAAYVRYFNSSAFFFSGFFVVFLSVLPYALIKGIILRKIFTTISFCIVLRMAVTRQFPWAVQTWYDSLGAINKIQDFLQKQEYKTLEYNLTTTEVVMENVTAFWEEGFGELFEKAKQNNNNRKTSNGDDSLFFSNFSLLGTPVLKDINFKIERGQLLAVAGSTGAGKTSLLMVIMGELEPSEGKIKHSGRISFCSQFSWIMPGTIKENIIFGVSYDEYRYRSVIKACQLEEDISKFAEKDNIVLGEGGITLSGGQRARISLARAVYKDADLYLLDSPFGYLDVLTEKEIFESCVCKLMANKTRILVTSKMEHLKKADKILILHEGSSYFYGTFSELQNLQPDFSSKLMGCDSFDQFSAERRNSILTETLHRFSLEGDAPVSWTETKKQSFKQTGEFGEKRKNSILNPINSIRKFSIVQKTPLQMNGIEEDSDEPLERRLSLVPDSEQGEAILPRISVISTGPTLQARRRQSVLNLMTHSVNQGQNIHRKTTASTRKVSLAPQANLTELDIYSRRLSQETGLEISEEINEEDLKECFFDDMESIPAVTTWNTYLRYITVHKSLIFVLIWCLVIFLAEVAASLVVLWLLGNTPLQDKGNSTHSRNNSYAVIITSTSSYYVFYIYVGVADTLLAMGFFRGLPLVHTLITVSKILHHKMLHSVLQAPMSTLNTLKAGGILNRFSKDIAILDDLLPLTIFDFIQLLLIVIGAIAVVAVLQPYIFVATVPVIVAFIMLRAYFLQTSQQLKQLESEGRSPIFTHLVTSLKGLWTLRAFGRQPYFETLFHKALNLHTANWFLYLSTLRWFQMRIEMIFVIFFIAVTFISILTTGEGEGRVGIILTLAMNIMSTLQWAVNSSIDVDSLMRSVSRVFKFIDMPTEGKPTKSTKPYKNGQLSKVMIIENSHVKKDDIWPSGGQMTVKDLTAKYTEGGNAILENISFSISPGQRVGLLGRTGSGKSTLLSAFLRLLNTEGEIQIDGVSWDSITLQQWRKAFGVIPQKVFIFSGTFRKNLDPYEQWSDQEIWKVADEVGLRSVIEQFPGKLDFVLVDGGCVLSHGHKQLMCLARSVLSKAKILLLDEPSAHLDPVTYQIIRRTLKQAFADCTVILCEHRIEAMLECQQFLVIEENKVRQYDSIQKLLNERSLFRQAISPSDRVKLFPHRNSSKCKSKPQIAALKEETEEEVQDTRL
# [2] = target: T1, Cystic fibrosis transmembrane conductance regulator; assay: Activation of human CFTR expressed in CHO-K1 cells assessed as increase in intracellular cAMP level at 10 uM incubated for 10 mins in presence of IBMX by Immunoassay; assay type: cell-based; conditions: filed as activator
# Target sequence in this assay (P13569 whole entry, looked up): as above
# [3] = target: T1, Cystic fibrosis transmembrane conductance regulator; assay: Activation of human wild-type CFTR stably expressed in CHO-K1 cells co-expressing halide sensors YFP-H148Q/I152L assessed as CFTR-mediated iodide influx incubated for 10 mins by YFP fluorescence quenching assay; assay type: cell-based
# Target sequence in this assay (P13569 whole entry): as the sequence (P13569 whole entry, looked up) above
# [4] = Solubility of compound in PBS at 7.5 at 0.5 mg/ml incubated for 90 mins by LC-MS/MS analysis; assay type: physicochemical
# Outline: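 Thermodynamic solubility: compound at 0.5 mg/mL in isotonic phosphate-buffered saline, pH 7.5, vortexed for 90 min. The solution was then filtered sequentially through 0.45, 1.2 and 5.0 μm filters. Concentration was measured by LC-MS/MS against a ≥6-point internal-standard calibration curve (weighted 1/x linear or quadratic) and back-calculated.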
EC50 [3] [µM],"solubility thermodynamic at 1.5 h ([4]; PBS, pH 7.5) [µM]",SMILES,also measured
,,C=C[C@@]1(C)CC(=O)[C@]2(O)[C@@]3(C)[C@@H](O)CCC(C)(C)[C@@H]3[C@H](O)[C@H](OC(C)=O)[C@@]2(C)O1,Activity [1]: Active; Activity [2]: Active
6,,COc1ccc(-c2ccnc3cc(C(=O)N4CCN(C(C)C)CC4)nn23)cc1OC,
0.37,,COc1ccc(-c2ccnc3cc(C(=O)N4CC[C@@H](NC(=O)OC(C)(C)C)C4)nn23)cc1OC,
0.11,10.1,COc1ccc(-c2ccnc3cc(C(=O)N4CCN(C(=O)c5ccccc5)CC4)nn23)cc1OC,
0.27,,COc1ccc(-c2ccnc3cc(C(=O)N4CCN(C(=O)OC(C)(C)C)CC4)nn23)cc1OC,
0.47,,COC(=O)c1ccc(CNC(=O)c2cc3nccc(-c4ccc(OC)c(OC)c4)n3n2)cc1,
1.7,,COc1ccc(-c2ccnc3cc(C(=O)N4CCN(C(=O)C5CC5)CC4)nn23)cc1OC,
0.042,0.341,COc1ccc(-c2ccnc3cc(C(=O)Nc4ccc(C(=O)O)cc4F)nn23)cc1OC,
0.71,,COc1ccc(-c2ccnc3cc(C(=O)NCc4ccc(N5CCOCC5)cc4)nn23)cc1OC,
2.7,,COC(=O)c1ccc(NC(=O)c2cc3nccc(-c4ccc(OC)c(OC)c4)n3n2)c(Cl)c1,
17,,COc1ccc(-c2ccnc3cc(C(=O)N4CCNCC4)nn23)cc1OC,
16,,COc1ccc(-c2ccnc3cc(C(=O)Nc4ccc(C(=O)NCCN)cc4)nn23)cc1OC,
0.31,1.42,COC(=O)C12CC(NC(=O)c3cc4nccc(-c5ccc(OC)c(OC)c5)n4n3)(C1)C2,
,1.39,COc1ccc(-c2ccnc3cc(C(=O)N[C@H]4CC[C@H](C(=O)OC)CC4)nn23)cc1OC,
0.31,5.21,COc1ccc(-c2ccnc3cc(C(=O)Nc4ccc(C(=O)O)cc4)nn23)cc1OC,
0.014,,COC(=O)c1ccc(NC(=O)c2cc3nccc(-c4ccc(OC)c(OC)c4)n3n2)cc1,
0.13,,COc1ccc(-c2ccnc3cc(C(=O)NC4CCCCC4)nn23)cc1OC,
8.1,,COc1ccc(-c2ccnc3cc(C(=O)N4CCN(C)CC4)nn23)cc1OC,
1.4,,COc1ccc(-c2ccnc3cc(C(=O)N4CCN(C5CC5)CC4)nn23)cc1OC,
0.065,,COc1ccc(-c2ccnc3cc(C(=O)Nc4ccccc4)nn23)cc1OC,"solubility thermodynamic at 1.5 h ([4]; buffer, pH 7.5, 1.5 h): 0.059 µM"
0.017,,COc1ccc(-c2ccnc3cc(C(=O)Nc4ccc(C(=O)N5CCN(C(=O)OC(C)(C)C)CC5)cc4)nn23)cc1OC,
,159,COc1ccc(-c2ccnc3cc(C(=O)N4CCN(C(=O)c5ccccc5)[C@H](C)C4)nn23)cc1OC,
0.7,,COc1ccc(-c2ccnc3cc(C(=O)N4CC(NC(=O)OC(C)(C)C)C4)nn23)cc1OC,
0.84,,COc1ccc(-c2ccnc3cc(C(=O)N4CCN(c5ccccc5)CC4)nn23)cc1OC,
0.2,1.82,COc1ccc(-c2ccnc3cc(C(=O)N4CCN(C(=O)c5ccccc5)C(C)(C)C4)nn23)cc1OC,
0.006,,COc1ccc(-c2ccnc3cc(C(=O)Nc4ccc(OCCN5CCOCC5)cc4)nn23)cc1OC,
0.007,,COc1ccc(-c2ccnc3cc(C(=O)Nc4ccc(N5CCOCC5)cc4)nn23)cc1OC,
0.29,237,COc1ccc(-c2ccnc3cc(C(=O)Nc4ccc(C(=O)N5CCN(C)CC5)cc4)nn23)cc1OC.Cl,
,7.55,COc1ccc(-c2ccnc3cc(C(=O)N[C@H]4CC[C@@H](C(=O)OC)CC4)nn23)cc1OC,
0.73,,COc1ccc(-c2ccnc3cc(C(=O)N4CCN(Cc5ccccc5)CC4)nn23)cc1OC,

# Reference: ChEMBL document CHEMBL5316288, “Synthetic Strategies for Improving Solubility: Optimization of Novel Pyrazolo[1,5-a]pyrimidine CFTR Activator That Ameliorates Dry Eye Disease” (J Med Chem, 2023)
